From ChEMBL document CHEMBL1126988, “Quinolone antibacterials containing the new 7-[3-(1-aminoethyl)-1- pyrrolidinyl] side chain: the effects of the 1-aminoethyl moiety and its stereochemical configurations on potency and in vivo efficacy” (J Med Chem, 1993)
Values after ≈ are worked out from the molar mass of the structure shown.

Assays:
Streptococcus pneumoniae [1] = assay: Antibacterial activity expressed as Minimum inhibitory concentration was evaluated in vitro against Streptococcus pneumoniae SV-1; assay type: functional
Summary of the method: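 Standard microtitration broth MIC (μg/mL), averaged from multiple experiments; one of a 10-organism Gram-positive/Gram-negative panel.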

Pseudomonas aeruginosa = assay: Minimum inhibitory concentration was evaluated in vitro against Pseudomonas aeruginosa UI-18; assay type: functional; conditions: Pseudomonas aeruginosa; read-out: MIC
Summary of the method: (§1)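 Standard microtitration broth assay against a panel of 10 Gram-positive and Gram-negative organisms. MIC read in µg/mL and averaged over multiple experiments.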

Enterobacter cloacae = assay: Minimum inhibitory concentration in vitro against Enterobacter cloacae MA 2646; assay type: functional; conditions: Enterobacter cloacae; read-out: MIC
Staphylococcus aureus [2] = assay: Minimum inhibitory concentration was evaluated in vitro against Staphylococcus aureus H 228; assay type: functional; summary of the method: as §1
Streptococcus pyogenes [3] = assay: Compounds were evaluated in vivo for antibacterial activity for mouse protection against Streptococcus pyogenes C 203 after subcutaneous administration; assay type: functional; conditions: C 203, sc, read-out: PD50
Staphylococcus aureus [4] = assay: Minimum inhibitory concentration was evaluated in vitro against Staphylococcus aureus UC 76; assay type: functional; summary of the method: as §1
Enterococcus faecalis = assay: Minimum inhibitory concentration was evaluated in vitro against Enterococcus faecalis MGH-2; assay type: functional; summary of the method: as §1
Streptococcus pyogenes [5] = assay: Minimum inhibitory concentration was evaluated in vitro against Streptococcus pyogenes C 203; assay type: functional; summary of the method: as §1
Streptococcus pyogenes [6] = assay: Compounds were evaluated in vivo for antibacterial activity for mouse protection against Streptococcus pyogenes C 203 after oral administration; assay type: functional; conditions: for ED50: C 203, po, read-out: PD50
Escherichia coli [7] = assay: Antibacterial activity in vitro against Escherichia coli Vogel; assay type: functional; conditions: Escherichia coli; read-out: MIC; summary of the method: as §1
Providencia rettgeri = assay: Minimum inhibitory concentration was evaluated in vitro against Providencia rettgeri M1771; assay type: functional; conditions: Providencia rettgeri; read-out: MIC; summary of the method: as §1
Klebsiella pneumoniae = assay: Minimum inhibitory concentration was evaluated in vitro against Klebsiella pneumoniae MGH2; assay type: functional; conditions: Klebsiella pneumoniae; read-out: MIC; summary of the method: as §1
Escherichia coli [8] = assay: Antibacterial activity against Escherichia coli Vogel after oral administration in mouse; assay type: functional; conditions: for ED50: Escherichia coli, po, read-out: PD50
Streptococcus pneumoniae [9] = assay: Minimum inhibitory concentration was evaluated in vitro against Streptococcus pneumoniae SV-1; assay type: functional; summary of the method: as §1
Streptococcus pyogenes [10] = assay: Antibacterial activity measured as mouse protection against Streptococcus pyogenes C 203 after subcutaneous administration; assay type: functional; conditions: Streptococcus pyogenes, C 203, sc; read-out: PD50
DNA gyrase = DNA gyrase (Escherichia coli, UniProt P0AES4+P0AES6); assay: Inhibition against DNA gyrase; assay type: protein-complex assay
Escherichia coli [11] = assay: Antibacterial activity against Escherichia coli Vogel after subcutaneous administration in mouse; assay type: functional; conditions: for ED50: Escherichia coli, sc, read-out: PD50
[12] = Clonogenic cytotoxicity against hamster V-79 cells; assay type: functional, Cricetulus griseus, V79
Summary of the method: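 Chinese hamster V-79 cells grown overnight, then drug-treated for 3 h at 37 °C. Medium is replaced with fresh medium and cells are incubated 5 days to allow colony formation. IC50 (µg/mL) is the concentration inhibiting colony formation by 50% relative to control.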

Mus musculus [13] = organism: Mus musculus; assay: Compound was evaluated for phototoxicity no-effect dose in mouse; assay type: functional
Summary of the method: (§2)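 Depilated female CD-1 mice, five per dose plus controls. Animals are dosed orally and then exposed daily to UV-A (320–400 nm) for 3 h, for up to 4 days or until a definite positive response. Redness or erythema relative to controls, read 24 h after irradiation, counts as positive. Reported as the highest dose with no effect (mg/kg).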

Mus musculus [14] = organism: Mus musculus; assay: Compounds were evaluated for phototoxicity no-effect dose in mouse; assay type: functional; summary of the method: as §2
Streptococcus pyogenes [15] = assay: Antibacterial activity expressed as Minimum inhibitory concentration was evaluated in vitro against Streptococcus pyogenes C 203; assay type: functional; summary of the method: as §1
[16] = Staphylococcus aureus, read-out: MIC
[17] = Enterococcus faecalis, read-out: MIC
[18] = Streptococcus pyogenes, read-out: MIC
[19] = Streptococcus pneumoniae, read-out: MIC

SMILES | MIC (Pseudomonas aeruginosa) | MIC (Enterobacter cloacae) | MIC (Staphylococcus aureus [2]; [16]) | MIC (Staphylococcus aureus [4]; [16]) | MIC (Enterococcus faecalis; [17]) | MIC (Streptococcus pyogenes [5]; [18]) | MIC (Escherichia coli [7]) | MIC (Providencia rettgeri) | MIC (Klebsiella pneumoniae) | ED50 (Escherichia coli [8]) | MIC (Streptococcus pneumoniae [9]; [19]) | ED50 (Streptococcus pyogenes [6]; Streptococcus pyogenes) | ED50 (Streptococcus pyogenes [10]) | IC50 (DNA gyrase) | ED50 (Escherichia coli [11]) | other results
CCN[C@@H](C)[C@H]1CCN(c2nc3c(cc2F)c(=O)c(C(=O)O)cn3C2CC2)C1 | 6.3 µg/mL (≈ 16.2 µM) | 0.8 µg/mL (≈ 2.06 µM) | 0.8 µg/mL (≈ 2.06 µM) | 0.4 µg/mL (≈ 1.03 µM) | 0.8 µg/mL (≈ 2.06 µM) | 0.4 µg/mL (≈ 1.03 µM) | 0.4 µg/mL (≈ 1.03 µM) | 3.1 µg/mL (≈ 7.98 µM) | 0.8 µg/mL (≈ 2.06 µM) |  |  |  |  |  |  | MIC (Streptococcus pneumoniae [1]): 0.2 µg/mL (≈ 0.515 µM); ED50 (Streptococcus pyogenes [3]): 12 mg/kg; ED50 (Streptococcus pyogenes [6]): 12 mg/kg
CCNCC1CCN(c2c(F)cc3c(=O)c(C(=O)O)cn(C4CC4)c3c2F)C1 (stereo unspecified) [PD-117558] |  | 0.1 µg/mL (≈ 0.255 µM) | 0.025 µg/mL (≈ 0.0639 µM) |  |  |  | 0.05 µg/mL (≈ 0.128 µM) | 0.2 µg/mL (≈ 0.511 µM) |  | 4 mg/kg |  |  |  |  |  | ED50 (Streptococcus pyogenes [3]): 0.8 mg/kg; ED50 (Streptococcus pyogenes [6]): 1 mg/kg
NCC1CCN(c2cc3c(cc2F)c(=O)c(C(=O)O)cn3C2CC2)C1 (stereo unspecified) | 0.8 µg/mL (≈ 2.32 µM) | 0.1 µg/mL (≈ 0.29 µM) | 0.05 µg/mL (≈ 0.145 µM) | 0.006 µg/mL (≈ 0.0174 µM) | 0.05 µg/mL (≈ 0.145 µM) | 0.013 µg/mL (≈ 0.0376 µM) | 0.05 µg/mL (≈ 0.145 µM) | 0.2 µg/mL (≈ 0.579 µM) | 0.1 µg/mL (≈ 0.29 µM) | > 100 mg/kg | 0.013 µg/mL (≈ 0.0376 µM) | > 100 mg/kg | 4 mg/kg | 1.45 µM | 2 mg/kg | 
CC1(CN)CCN(c2cc3c(cc2F)c(=O)c(C(=O)O)cn3C2CC2)C1 (stereo unspecified) |  |  | 0.1 µg/mL (≈ 0.278 µM) | 0.013 µg/mL (≈ 0.0362 µM) |  |  |  | 0.8 µg/mL (≈ 2.23 µM) |  | 43 mg/kg |  | 31 mg/kg | 3 mg/kg | 2.78 µM | 3 mg/kg | 
C[C@@H](N)[C@H]1CCN(c2nc3c(cc2F)c(=O)c(C(=O)O)cn3C2CC2)C1 (racemic) | 0.8 µg/mL (≈ 2.22 µM) | 0.05 µg/mL (≈ 0.139 µM) |  |  |  |  | 0.05 µg/mL (≈ 0.139 µM) | 0.2 µg/mL (≈ 0.555 µM) | 0.1 µg/mL (≈ 0.277 µM) |  |  |  | 5 mg/kg | 6.94 µM |  | MIC (Streptococcus pneumoniae [9]): 0.05 µg/mL (≈ 0.139 µM); MIC (Staphylococcus aureus [2]): 0.2 µg/mL (≈ 0.555 µM); Cytotoxicity [12]: 84 µg/mL; Dose (Mus musculus [13]): >100 mg/kg; MIC (Staphylococcus aureus [4]): 0.025 µg/mL (≈ 0.0694 µM); MIC (Enterococcus faecalis): 0.1 µg/mL (≈ 0.277 µM); MIC (Streptococcus pyogenes [5]): 0.05 µg/mL (≈ 0.139 µM); PD50 (Streptococcus pyogenes [6]): 15 mg/kg; PD50 (Escherichia coli [11]): 1 mg/kg
C[C@H](N)[C@H]1CCN(c2nc3c(cc2F)c(=O)c(C(=O)O)cn3C2CC2)C1 | 1.6 µg/mL (≈ 4.44 µM) | 0.05 µg/mL (≈ 0.139 µM) | 0.2 µg/mL (≈ 0.555 µM) | 0.025 µg/mL (≈ 0.0694 µM) | 0.1 µg/mL (≈ 0.277 µM) | 0.05 µg/mL (≈ 0.139 µM) | 0.05 µg/mL (≈ 0.139 µM) | 0.4 µg/mL (≈ 1.11 µM) | 0.2 µg/mL (≈ 0.555 µM) |  | 0.05 µg/mL (≈ 0.139 µM) | 28 mg/kg | 10 mg/kg | 6.94 µM |  | 
C[C@@H](N)[C@@H]1CCN(c2cc3c(cc2F)c(=O)c(C(=O)O)cn3C2CC2)C1 | 1.6 µg/mL (≈ 4.45 µM) | 0.2 µg/mL (≈ 0.556 µM) | 0.2 µg/mL (≈ 0.556 µM) | 0.05 µg/mL (≈ 0.139 µM) | 0.1 µg/mL (≈ 0.278 µM) | 0.025 µg/mL (≈ 0.0696 µM) | 0.1 µg/mL (≈ 0.278 µM) | 0.8 µg/mL (≈ 2.23 µM) | 0.4 µg/mL (≈ 1.11 µM) |  | 0.025 µg/mL (≈ 0.0696 µM) | > 100 mg/kg | 2 mg/kg | 2.09 µM |  | 
C[C@@H](N)[C@H]1CCN(c2nc3c(cc2F)c(=O)c(C(=O)O)cn3-c2ccc(F)cc2F)C1 (racemic) | 0.8 µg/mL (≈ 1.85 µM) | 0.2 µg/mL (≈ 0.463 µM) | 0.05 µg/mL (≈ 0.116 µM) | 0.006 µg/mL (≈ 0.0139 µM) | 0.025 µg/mL (≈ 0.0578 µM) |  | 0.1 µg/mL (≈ 0.231 µM) | 0.4 µg/mL (≈ 0.925 µM) | 0.2 µg/mL (≈ 0.463 µM) |  | 0.006 µg/mL (≈ 0.0139 µM) | 1 mg/kg | 1 mg/kg | 1.16 µM | 1 mg/kg | Cytotoxicity [12]: 280 µg/mL; Dose (Mus musculus [14]): >100 mg/kg; PD50 (Escherichia coli [8]): 3 mg/kg; MIC (Streptococcus pyogenes [15]): 0.006 µg/mL (≈ 0.0139 µM)
